In ChEMBL document CHEMBL5303300, “EUbOPEN Chemogenomics Library - Multiplex” (2023):
Where “and” joins values, the source holds several entries; their conditions need not be identical. Equal entries are not always repeated.

Tested on: HEK-293T
Assay: Multiplex assay against HEK293T
Format: toxicity, cell-based
Details: human, number of replicates 2
Procedure, shortened: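 Cells were classed with CellPathfinder machine-learning gating, first as Hoechst high-intensity objects or normal cells, then (normal cells) as healthy, pyknosed or fragmented nuclei, and finally (pyknosed cells) as mitotic or apoptotic. Staining of live cells at seeding used Hoechst33342, BioTracker Green Microtubule Cytoskeleton Dye, MitoTracker Red and Annexin V Alexa Fluor 680, with imaging on a CQ1 microscope at 37°C and 5% CO2 after compound addition. Tubulin, mitochondrial-mass and membrane-permeability phenotypes are per cents of healthy-nucleus cells.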

[1] = 12 h, 1 µM, compound concentration 1 uM
[2] = 12 h, 10 µM, compound concentration 10 uM
[3] = 24 h, 1 µM, compound concentration 1 uM
[4] = 24 h, 10 µM, compound concentration 10 uM
[5] = 48 h, 1 µM, compound concentration 1 uM
[6] = 48 h, 10 µM, compound concentration 10 uM

Br.Cc1cccc(C2CN(C)CCc3c2cc(O)c(O)c3Cl)c1 (stereo unspecified)
Population Apoptotic (%) [1]: 15% and 42% | Population Fragmented Nuclei (%) [1]: 4% and 3% | Population Healthy Nuclei (%) [1]: 87% and 86% | Population Hoechst High Intensity Objects (%) [1]: 9% and 4% | Population Membrane Permeable-Phenotype (%) [1]: 3% and 2% | Population Mitochondria Different-Phenotype (%) [1]: 11% and 15% | Population Mitotic Cells (%) [1]: 84% and 57% | Population Normal (%) [1]: 90% and 95% | Population Pyknosed Nuclei (%) [1]: 8% and 10% | Population Tubulin-Different-Phenotype (%) [1]: 50% | Total Cell Count [1]: 707 and 682 | Population Apoptotic (%) [2]: 52% and 53% | Population Fragmented Nuclei (%) [2]: 3% and 4% | Population Healthy Nuclei (%) [2]: 88% and 81% | Population Hoechst High Intensity Objects (%) [2]: 8% and 7% | Population Membrane Permeable-Phenotype (%) [2]: 1% and 2% | Population Mitochondria Different-Phenotype (%) [2]: 27% and 22% | Population Mitotic Cells (%) [2]: 47% and 46% | Population Normal (%) [2]: 91% and 92% | Population Pyknosed Nuclei (%) [2]: 7% and 14% | Population Tubulin-Different-Phenotype (%) [2]: 63% and 57% | Total Cell Count [2]: 523 and 513 | Population Apoptotic (%) [3]: 36% and 32% | Population Fragmented Nuclei (%) [3]: 5% | Population Healthy Nuclei (%) [3]: 89% | Population Hoechst High Intensity Objects (%) [3]: 7% and 8% | Population Membrane Permeable-Phenotype (%) [3]: 3% and 1% | Population Mitochondria Different-Phenotype (%) [3]: 3% and 5% | Population Mitotic Cells (%) [3]: 63% and 68% | Population Normal (%) [3]: 92% and 91% | Population Pyknosed Nuclei (%) [3]: 4% and 5% | Population Tubulin-Different-Phenotype (%) [3]: 28% and 35% | Total Cell Count [3]: 1088 and 1072 | Population Apoptotic (%) [4]: 26% and 51% | Population Fragmented Nuclei (%) [4]: 7% and 5% | Population Healthy Nuclei (%) [4]: 87% and 89% | Population Hoechst High Intensity Objects (%) [4]: 7% | Population Membrane Permeable-Phenotype (%) [4]: 2% and 3% | Population Mitochondria Different-Phenotype (%) [4]: 11% and 10% | Population Mitotic Cells (%) [4]: 73% and 48% | Population Normal (%) [4]: 92% | Population Pyknosed Nuclei (%) [4]: 4% and 5% | Population Tubulin-Different-Phenotype (%) [4]: 53% and 49% | Total Cell Count [4]: 768 and 746 | Population Apoptotic (%) [5]: 7% and 15% | Population Fragmented Nuclei (%) [5]: 16% and 12% | Population Healthy Nuclei (%) [5]: 80% and 84% | Population Hoechst High Intensity Objects (%) [5]: 12% and 10% | Population Membrane Permeable-Phenotype (%) [5]: 6% and 4% | Population Mitochondria Different-Phenotype (%) [5]: 0% and 1% | Population Mitotic Cells (%) [5]: 92% and 84% | Population Normal (%) [5]: 87% and 89% | Population Pyknosed Nuclei (%) [5]: 2% and 3% | Population Tubulin-Different-Phenotype (%) [5]: 15% and 19% | Total Cell Count [5]: 2930 and 2368 | Population Apoptotic (%) [6]: 10% and 21% | Population Fragmented Nuclei (%) [6]: 12% | Population Healthy Nuclei (%) [6]: 84% | Population Hoechst High Intensity Objects (%) [6]: 11% | Population Membrane Permeable-Phenotype (%) [6]: 9% and 6% | Population Mitochondria Different-Phenotype (%) [6]: 0% and 1% | Population Mitotic Cells (%) [6]: 89% and 78% | Population Normal (%) [6]: 88% | Population Pyknosed Nuclei (%) [6]: 2% | Population Tubulin-Different-Phenotype (%) [6]: 22% and 26% | Total Cell Count [6]: 1797 and 1636
